The source made the active and inactive calls. No cut-off for these calls is given here.
Key:
[1] = target: T1, Sodium channel protein type 3 subunit alpha (Homo sapiens, UniProt Q9NY46); experiment: Inhibition of human Nav1.3 assessed as tonic block by patch-clamp electrophysiology/cell based assay
Summary of the method: (§1)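 Automated parallel patch-clamp (PatchXpress 7000A) on cells expressing human Nav1.3, run at room temperature. Compounds were tested at 0.1, 0.3, 1, 3, 10, 30 and 100 μM, each in two to four cells, with 5 min exposure per concentration.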

Mus musculus [2] = experiment: Immunosuppressive activity in […] oxazolone-induced ABH mouse assessed as effect on cell proliferation response in draining lymph node at 5 to 50 mg/kg, ip from day -1 to day 2 by local lymph node assay; format: functional, organism-based
[3] = target: T2, Sodium channel protein type 5 subunit alpha (Homo sapiens, UniProt Q14524); experiment: Inhibition of human Nav1.5 assessed as tonic block by patch-clamp electrophysiology/cell based assay
Summary of the method: (§2)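 Automated parallel patch clamp (PatchXpress 7000A) on human Nav isoforms, room temperature. Compound tested at 0.1, 0.3, 1, 3, 10, 30 and 100 μM, two to four cells per concentration, 5 min exposure each. Use-dependence on Nav1.1 and Nav1.8/β3 by double pulse protocol: holding -80 mV, prepulse -120 mV, then pulse 1 to 0 mV for 200 ms.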

[4] = target: T3, Sodium channel protein type 8 subunit alpha (Homo sapiens, UniProt Q9UQD0); experiment: Inhibition of human Nav1.6 assessed as 10 Hz block by patch-clamp electrophysiology/cell based assay
Summary of the method: (§3)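 Automated parallel patch clamp on cells expressing human Nav isoforms (hNav1.1 to hNav1.8/β3), at room temperature. Compounds were tested at 0.1, 0.3, 1, 3, 10, 30 and 100 μM. Each exposure lasted 5 min, with two to four cells per concentration.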

[5] = target: T4, Sodium channel protein type 4 subunit alpha (Homo sapiens, UniProt P35499); experiment: Inhibition of human Nav1.4 assessed as tonic block by patch-clamp electrophysiology/cell based assay; summary of the method: as §2
Mus musculus [6] = experiment: Toxicity in mouse assessed as motor coordination at 5 to 50 mg/kg, ip from day -1 to day 2 by RotaRod assay; format: organism-based; design: dose 5-50 mg/kg, route intraperitoneal; settings: in vivo
[7] = Displacement of [3H]sipatrigine from Wistar rat brain synaptosomes voltage-gated sodium channel by liquid scintillation counting; format: subcellular
[8] = target: T5, Sodium channel protein type 1 subunit alpha (Homo sapiens, UniProt P35498); experiment: Inhibition of human Nav1.1 assessed as 10 Hz block using double pulse protocol by patch-clamp electrophysiology/cell based assay; summary of the method: as §2
[9] = target: T4, Sodium channel protein type 4 subunit alpha; experiment: Inhibition of human Nav1.4 assessed as inactivated-state block by patch-clamp electrophysiology/cell based assay; summary of the method: as §2
[10] = target: T3, Sodium channel protein type 8 subunit alpha; experiment: Inhibition of human Nav1.6 assessed as tonic block by patch-clamp electrophysiology/cell based assay; summary of the method: as §3
Mus musculus [11] = experiment: Neuroprotective activity in C57BL/6-Cg-Tg(Thy1-CFP)23Jrs.Tg(Tcra2D2, Tcrb2D2)1Kuch/J transgenic mouse optic neuritis model assessed as increase in ganglion cell survival at 5 mg/kg, ip; format: functional, organism-based; design: dose 5 mg/kg
[12] = target: T3, Sodium channel protein type 8 subunit alpha; experiment: Inhibition of human Nav1.6 assessed as inactivated-state block by patch-clamp electrophysiology/cell based assay; summary of the method: as §3
[13] = target: T5, Sodium channel protein type 1 subunit alpha; experiment: Inhibition of human Nav1.1 assessed as inactivated-state block using double pulse protocol by patch-clamp electrophysiology/cell based assay; summary of the method: as §2
[14] = target: T2, Sodium channel protein type 5 subunit alpha; experiment: Inhibition of human Nav1.5 assessed as inactivated-state block by patch-clamp electrophysiology/cell based assay; summary of the method: as §2
[15] = target: T1, Sodium channel protein type 3 subunit alpha; experiment: Inhibition of human Nav1.3 assessed as inactivated-state block by patch-clamp electrophysiology/cell based assay; summary of the method: as §1
Mus musculus [16] = experiment: Neuroprotective activity in C57BL/6-Cg-Tg(Thy1-CFP)23Jrs.Tg(Tcra2D2, Tcrb2D2)1Kuch/J transgenic mouse optic neuritis model assessed as reduction in retinal loss measured as number of cells at 5 mg/kg, ip (reference value: 914 +/- 89 cells); format: functional; settings: route intraperitoneal
[17] = Metabolic stability in rat liver microsomes assessed as drug turnover at 1 uM at 40 mins by LC-MS/MS analysis; format: ADME; settings: read-out: Drug metabolism
Summary of the method: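 Compound at 1 μM was incubated (n=2) with pooled rat liver microsomes (0.25 mg protein/ml) at 37°C for 0 and 40 min. Reactions were stopped with acetonitrile containing an internal standard, and parent disappearance was measured by LC-MS/MS. Percentage turnover was taken from peak heights relative to the zero-time samples.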

[18] = target: T5, Sodium channel protein type 1 subunit alpha; experiment: Inhibition of human Nav1.1 assessed as tonic block using double pulse protocol by patch-clamp electrophysiology/cell based assay; summary of the method: as §2
[19] = target: T1, Sodium channel protein type 3 subunit alpha; experiment: Inhibition of human Nav1.3 assessed as 10 Hz block by patch-clamp electrophysiology/cell based assay; summary of the method: as §1
Rattus norvegicus = organism: Rattus norvegicus; experiment: Neuroprotective activity in oxygen/glucose deprivation-induced Wistar rat hippocampal slice assessed as inhibition of cell death by measuring ATP level at 50 uM; format: functional
[20] = target: T4, Sodium channel protein type 4 subunit alpha; experiment: Inhibition of human Nav1.4 assessed as 10 Hz block by patch-clamp electrophysiology/cell based assay; summary of the method: as §2
[21] = target: T6, Sodium channel protein type 2 subunit alpha (Homo sapiens, UniProt Q99250); experiment: Inhibition of human Nav1.2 assessed as inactivated-state block by patch-clamp electrophysiology/cell based assay
[22] = target: T6, Sodium channel protein type 2 subunit alpha; experiment: Inhibition of human Nav1.2 assessed as tonic block by patch-clamp electrophysiology/cell based assay
[23] = target: T7, Sodium channel protein type 9 subunit alpha (Homo sapiens, UniProt Q15858); experiment: Inhibition of human Nav1.7 assessed as inactivated-state block by patch-clamp electrophysiology/cell based assay
[24] = target: T8, Sodium channel protein type 10 subunit alpha (Homo sapiens, UniProt Q9Y5Y9); experiment: Inhibition of human Nav1.8 assessed as tonic block using double pulse protocol by patch-clamp electrophysiology/cell based assay; summary of the method: as §2
[25] = target: T8, Sodium channel protein type 10 subunit alpha; experiment: Inhibition of human Nav1.8 assessed as 10 Hz block using double pulse protocol by patch-clamp electrophysiology/cell based assay; summary of the method: as §2
[26] = target: T6, Sodium channel protein type 2 subunit alpha; experiment: Inhibition of human Nav1.2 assessed as 10 Hz block by patch-clamp electrophysiology/cell based assay
[27] = target: T7, Sodium channel protein type 9 subunit alpha; experiment: Inhibition of human Nav1.7 assessed as tonic block by patch-clamp electrophysiology/cell based assay
[28] = target: T2, Sodium channel protein type 5 subunit alpha; experiment: Inhibition of human Nav1.5 assessed as 10 Hz block by patch-clamp electrophysiology/cell based assay; summary of the method: as §2
[29] = target: T8, Sodium channel protein type 10 subunit alpha; experiment: Inhibition of human Nav1.8 assessed as inactivated-state block using double pulse protocol by patch-clamp electrophysiology/cell based assay; summary of the method: as §2
[30] = target: T7, Sodium channel protein type 9 subunit alpha; experiment: Inhibition of human Nav1.7 assessed as 10 Hz block by patch-clamp electrophysiology/cell based assay

T1 sequence (Q9NY46 whole entry): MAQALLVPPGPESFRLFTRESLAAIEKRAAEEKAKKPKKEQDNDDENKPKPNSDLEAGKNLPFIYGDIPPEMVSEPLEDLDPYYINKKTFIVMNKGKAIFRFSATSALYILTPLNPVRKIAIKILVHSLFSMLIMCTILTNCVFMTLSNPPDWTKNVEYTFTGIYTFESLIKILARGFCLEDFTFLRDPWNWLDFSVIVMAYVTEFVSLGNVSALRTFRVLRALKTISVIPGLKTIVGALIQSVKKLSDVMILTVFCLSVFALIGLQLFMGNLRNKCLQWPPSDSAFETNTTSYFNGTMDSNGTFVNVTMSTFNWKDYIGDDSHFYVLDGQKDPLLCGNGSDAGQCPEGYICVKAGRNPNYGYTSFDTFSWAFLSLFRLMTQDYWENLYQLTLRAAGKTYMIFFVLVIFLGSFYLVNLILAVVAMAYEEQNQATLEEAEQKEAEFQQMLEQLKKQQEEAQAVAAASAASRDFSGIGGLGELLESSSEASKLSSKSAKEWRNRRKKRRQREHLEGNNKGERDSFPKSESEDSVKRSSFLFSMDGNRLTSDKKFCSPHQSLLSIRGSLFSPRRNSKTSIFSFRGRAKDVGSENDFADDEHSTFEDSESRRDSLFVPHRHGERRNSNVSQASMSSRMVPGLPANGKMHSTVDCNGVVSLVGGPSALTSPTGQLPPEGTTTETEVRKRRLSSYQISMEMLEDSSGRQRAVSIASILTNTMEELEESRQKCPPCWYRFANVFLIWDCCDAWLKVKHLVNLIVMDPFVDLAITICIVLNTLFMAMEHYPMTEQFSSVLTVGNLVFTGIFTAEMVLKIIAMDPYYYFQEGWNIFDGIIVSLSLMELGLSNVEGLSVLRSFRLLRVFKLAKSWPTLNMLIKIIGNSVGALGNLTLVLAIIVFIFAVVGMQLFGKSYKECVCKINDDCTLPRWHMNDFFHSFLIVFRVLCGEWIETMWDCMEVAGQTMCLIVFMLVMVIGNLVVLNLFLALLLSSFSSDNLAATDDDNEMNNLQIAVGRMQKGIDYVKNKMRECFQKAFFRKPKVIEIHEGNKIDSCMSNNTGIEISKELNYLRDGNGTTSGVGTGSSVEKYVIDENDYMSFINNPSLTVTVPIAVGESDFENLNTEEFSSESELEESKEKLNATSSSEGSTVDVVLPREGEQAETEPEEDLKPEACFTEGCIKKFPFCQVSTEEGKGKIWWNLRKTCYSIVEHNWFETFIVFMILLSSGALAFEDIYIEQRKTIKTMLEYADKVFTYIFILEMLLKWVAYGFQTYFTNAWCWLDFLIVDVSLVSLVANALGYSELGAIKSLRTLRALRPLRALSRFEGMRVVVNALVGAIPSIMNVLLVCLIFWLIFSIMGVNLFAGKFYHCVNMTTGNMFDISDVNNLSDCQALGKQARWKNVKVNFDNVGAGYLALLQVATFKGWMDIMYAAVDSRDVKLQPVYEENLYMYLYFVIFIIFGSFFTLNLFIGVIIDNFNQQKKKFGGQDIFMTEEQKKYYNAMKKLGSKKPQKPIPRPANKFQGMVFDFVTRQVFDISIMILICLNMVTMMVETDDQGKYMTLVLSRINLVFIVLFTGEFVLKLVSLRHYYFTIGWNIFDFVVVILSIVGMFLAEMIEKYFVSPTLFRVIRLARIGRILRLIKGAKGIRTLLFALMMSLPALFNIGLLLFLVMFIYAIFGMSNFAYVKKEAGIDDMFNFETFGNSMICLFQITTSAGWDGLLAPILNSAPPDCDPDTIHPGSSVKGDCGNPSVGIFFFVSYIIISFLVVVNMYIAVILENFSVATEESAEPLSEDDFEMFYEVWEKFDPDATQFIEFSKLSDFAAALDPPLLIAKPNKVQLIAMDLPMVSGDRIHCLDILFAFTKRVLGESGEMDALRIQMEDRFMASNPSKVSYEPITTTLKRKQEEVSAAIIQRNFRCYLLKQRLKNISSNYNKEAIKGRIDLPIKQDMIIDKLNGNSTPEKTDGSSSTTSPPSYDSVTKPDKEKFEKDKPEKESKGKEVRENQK
T8 sequence (Q9Y5Y9 whole entry): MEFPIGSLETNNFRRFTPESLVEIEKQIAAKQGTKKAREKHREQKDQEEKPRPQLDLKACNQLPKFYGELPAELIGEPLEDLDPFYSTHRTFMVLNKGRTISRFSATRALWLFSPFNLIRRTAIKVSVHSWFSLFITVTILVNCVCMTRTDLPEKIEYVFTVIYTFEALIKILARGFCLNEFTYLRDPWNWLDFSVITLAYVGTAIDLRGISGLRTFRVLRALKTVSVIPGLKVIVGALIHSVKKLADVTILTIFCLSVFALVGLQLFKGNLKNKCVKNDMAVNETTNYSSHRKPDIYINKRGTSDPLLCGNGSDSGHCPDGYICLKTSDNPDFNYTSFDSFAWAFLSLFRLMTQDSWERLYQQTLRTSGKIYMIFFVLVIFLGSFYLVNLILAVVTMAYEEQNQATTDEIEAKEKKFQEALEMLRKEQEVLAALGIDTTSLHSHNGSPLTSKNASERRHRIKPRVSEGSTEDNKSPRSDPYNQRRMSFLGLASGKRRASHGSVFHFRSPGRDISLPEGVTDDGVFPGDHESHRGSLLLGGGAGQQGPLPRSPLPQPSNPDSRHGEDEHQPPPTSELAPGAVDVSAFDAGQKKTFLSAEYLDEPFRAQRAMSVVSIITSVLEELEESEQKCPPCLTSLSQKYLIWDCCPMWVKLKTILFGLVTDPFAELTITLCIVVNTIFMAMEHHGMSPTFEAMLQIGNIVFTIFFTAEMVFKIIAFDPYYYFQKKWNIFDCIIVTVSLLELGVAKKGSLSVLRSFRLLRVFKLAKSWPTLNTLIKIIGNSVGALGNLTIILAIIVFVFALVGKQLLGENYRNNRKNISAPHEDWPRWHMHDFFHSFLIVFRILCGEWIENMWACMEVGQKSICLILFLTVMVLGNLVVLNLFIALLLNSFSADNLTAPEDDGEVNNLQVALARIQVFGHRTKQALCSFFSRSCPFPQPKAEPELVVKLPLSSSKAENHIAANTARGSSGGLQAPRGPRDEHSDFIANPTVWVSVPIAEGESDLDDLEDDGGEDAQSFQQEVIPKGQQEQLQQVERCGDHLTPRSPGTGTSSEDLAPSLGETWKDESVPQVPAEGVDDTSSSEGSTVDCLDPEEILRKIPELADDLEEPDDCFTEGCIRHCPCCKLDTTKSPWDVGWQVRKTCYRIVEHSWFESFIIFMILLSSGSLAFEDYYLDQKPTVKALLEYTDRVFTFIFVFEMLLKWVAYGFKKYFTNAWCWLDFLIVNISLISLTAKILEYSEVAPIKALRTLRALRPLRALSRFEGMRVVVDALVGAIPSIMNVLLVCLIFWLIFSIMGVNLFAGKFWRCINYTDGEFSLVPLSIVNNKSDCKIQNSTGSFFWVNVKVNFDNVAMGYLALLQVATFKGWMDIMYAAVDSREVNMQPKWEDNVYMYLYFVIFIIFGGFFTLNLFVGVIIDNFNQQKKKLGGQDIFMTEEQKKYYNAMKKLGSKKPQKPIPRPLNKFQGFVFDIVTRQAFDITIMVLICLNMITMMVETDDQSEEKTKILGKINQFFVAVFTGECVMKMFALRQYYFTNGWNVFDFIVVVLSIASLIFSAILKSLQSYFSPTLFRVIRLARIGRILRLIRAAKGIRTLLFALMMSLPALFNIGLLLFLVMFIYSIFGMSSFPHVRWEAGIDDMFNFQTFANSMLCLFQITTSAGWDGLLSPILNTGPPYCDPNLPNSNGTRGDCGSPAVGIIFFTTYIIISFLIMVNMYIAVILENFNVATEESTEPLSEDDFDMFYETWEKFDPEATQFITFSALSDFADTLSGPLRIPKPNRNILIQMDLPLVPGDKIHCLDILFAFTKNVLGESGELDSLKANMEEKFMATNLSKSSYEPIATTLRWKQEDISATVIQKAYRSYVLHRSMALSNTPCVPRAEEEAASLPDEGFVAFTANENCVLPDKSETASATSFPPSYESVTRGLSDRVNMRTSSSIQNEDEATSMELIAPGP

| Structure (SMILES) | IC50 [1] [µM] | IC50 [3] [µM] | IC50 [4] [µM] | IC50 [5] [µM] | IC50 [8] [µM] | IC50 [9] [µM] | IC50 [10] [µM] | IC50 [12] [µM] | IC50 [13] [µM] | IC50 [14] [µM] | IC50 [15] [µM] | IC50 [18] [µM] | IC50 [19] [µM] | inhibition at 50 µM (Rattus norvegicus) [%] | IC50 [20] [µM] | other results |
| --- | --- | --- | --- | --- | --- | --- | --- | --- | --- | --- | --- | --- | --- | --- | --- | --- |
| O=C(NCc1noc(-c2nn(CCn3ccnc3)c3ccccc23)n1)c1ccccc1 | > 100 | > 100 | > 100 | > 100 | > 100 | 24 | > 100 | 24 | 21 | 19 | 22 | > 100 | > 100 | 47 | 56 | inhibition (Mus musculus [2]): inactive; Activity (Mus musculus [6]): Non-toxic; IC50 [7]: 13 µM; Activity (Mus musculus [11]): Active; Activity (Mus musculus [16]): 1298 /mm2; metabolised at 40 min, 1 µM [17]: 47% |
| O=C(NCc1noc(-c2c3ccccc3nn2CCn2ccnc2)n1)c1cccc(OC(F)(F)F)c1 | > 100 | 36 | 32.2 | 18.3 | 8.54 | 4.58 | > 100 | 3.32 | 2.55 | 0.92 | 4.76 | 15.3 | 97 | 78 | 10.5 | IC50 [21]: 3.54 µM; IC50 [22]: 65 µM; IC50 [23]: 3.02 µM; IC50 [24]: 6.34 µM; IC50 [25]: 5.66 µM; IC50 [26]: 24.1 µM; IC50 [27]: 5.64 µM; IC50 [28]: 14.8 µM; IC50 [29]: 3.77 µM; IC50 [30]: 4.82 µM |

Reference: ChEMBL document CHEMBL3232919, “Imidazol-1-ylethylindazole voltage-gated sodium channel ligands are neuroprotective during optic neuritis in a mouse model of multiple sclerosis” (J Med Chem, 2014)
